# S100A4 MyoIIA – inhibitors of S100A4-myosin IIA peptide binding, primary screen, biochemical, fluorescence polarization, TAMRA-MyoIIA peptide. Protein S100-A4 (Homo sapiens), P26447. inhibition, % at 10.7 µM. 360,000 compounds, 0.14% hits. AID 652163, 2013;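 active = mean inhibition of at least 70% across replicates, with every replicate also reaching that level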
# Target sequence (P26447 whole entry, looked up): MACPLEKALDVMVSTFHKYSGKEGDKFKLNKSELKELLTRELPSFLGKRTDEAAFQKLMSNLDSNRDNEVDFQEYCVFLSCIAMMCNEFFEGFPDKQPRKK
#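 assay system = human S100A4 monomer with TAMRA-labelled myosin IIA peptide | also added = labelled myosin peptide probe, 5 nM | incubation = 5 min between mix addition and reading | control set = DMSO and TFP controls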
# F508del corr – F508del CFTR correction, initial screen, CFBE line, single point; CFBE cells, YFP halide quenching; stimulated with forskolin plus potentiator P3; % fluorescence drop versus neutral controls; activity (quench increase), % at 7.58 µM; 350,000 compounds, 0.36% hits;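 active = mean added fluorescence quench of at least 8% versus neutral control, with both replicates also reaching 8%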;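 also: cells transiently co-express mutant CFTR-F508del with the halide-sensitive YFP; corrector assay measuring rescue of mutant channel to the surface after 24 h compound exposure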
# Env fusion inh – inhibitors of HIV-1 Env-driven cell-cell fusion, primary screen, HeLa-JRFL effector, CEM21 target cells, luciferase; inhibition, % at 12.3 µM; 360,000 compounds, 1.1% hits; AID 651610, 2012;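 active = mean replicate inhibition score of at least 50 and every replicate individually at or above 50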;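 also: 0% = plate neutral controls and 100% = maraviroc near 300 nM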
# FGF22 binding – binders of human FGF22 protein, primary screen, FGF22 synaptogenesis inhibitor project, biophysical, thermal shift, single point; Fibroblast growth factor 22 (Homo sapiens), Q9HCT0; recombinant FGF22 thermal shift, SYPRO orange fluorescence; percent of sucrose octasulfate shift, DMSO zero; activity (Tm shift, normalised), % at 9.99 µM; 340,000 compounds, 1.5% hits; AID 651658, 2012;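 active = mean Tm shift, scaled 0 neutral to 100 positive control, at about 1.3% or above, every replicate too, limit read from the data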
# Target sequence (Q9HCT0 whole entry, looked up): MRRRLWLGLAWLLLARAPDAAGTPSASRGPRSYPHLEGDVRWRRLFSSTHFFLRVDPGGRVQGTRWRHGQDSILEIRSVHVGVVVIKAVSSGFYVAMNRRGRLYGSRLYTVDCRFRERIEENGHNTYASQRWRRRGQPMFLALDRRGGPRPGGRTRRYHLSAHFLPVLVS
# E-selectin induc – E-selectin induction in HUVECs, primary screen, imaging, HUVEC, immunofluorescence imaging, single point | P16581 | normalized: neutral wells 0, TNF-alpha wells 100 | activation, % at 7.58 µM | 260,000 compounds, 0.37% hits | AID 686992, 2013;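 active = mean E-selectin-positive cell signal at least 10% of the positive control, reached in at least 60% of replicates, without over 20% cell loss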
#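 material = human umbilical vein endothelial cells (HUVEC), E-selectin induction | quantity = 3,000 cells/well | medium = EGM-2 growth medium on 0.1% gelatin-coated wells | technique = immunofluorescence imaging | read-out basis = % PE-positive cells | control set = TNF-alpha positive control, DMSO neutral control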
# * hit, by the source's call; / = no result shown; [ ] = remark or other dose. Most compounds without a hit are left out; they make up all but 2.7% or so of the library.
SMILES,S100A4 MyoIIA,F508del corr,Env fusion inh,FGF22 binding,E-selectin induc
C[C@H](CO)N1C[C@H](C)[C@H](CN(C)Cc2ccc(C(F)(F)F)cc2)OCCCC[C@H](C)Oc2ccc(NC(=O)NC3CCCCC3)cc2C1=O,-10,-1,72*[16.7 µM],0,0
CN(C)c1ccc(C=c2c3ccccc3n3c2cc(-c2ccc(Cl)cc2)[n+]3C)cc1,9,1,0,0,122*
COc1ccc([C@H]2C[C@H](O)[C@@H](n3cc(-c4ccc(F)cc4)nn3)CN2Cc2cccs2)cc1,-2,8.1*,8,0,-2
COC(=O)c1cc(S(=O)(=O)NCC2CCN(Cc3ccc(F)cc3)CC2)c[nH]1,-1,0,-4,0,/
O=C(C[C@H]1CC[C@@H](NC(=O)c2cccnc2)[C@@H](CO)O1)NCc1ccncn1,8,0,-11[16.7 µM],0,1
Cc1cc(=O)c(C(=O)O)nn1-c1ccccc1,14,-1,-16,0,0
COc1cccc2c1C(=O)C=C(C)C2=O,6,16*,/,0,/
C[C@H]1CN([C@@H](C)CO)S(=O)(=O)c2ccc(C3=CCCC3)cc2O[C@@H]1CN(C)C(=O)Nc1ccc2c(c1)OCO2,0,4,-19[16.7 µM],-1,1
COc1cc(/C=N/NC(=O)c2ccncc2)ccc1OC(=O)c1ccccc1Cl,-21,-2,14,43*,/
C[C@@H]1CN([C@H](C)CO)C(=O)c2cc(-c3ccc(F)cc3)cnc2O[C@H]1CN(C)Cc1ccc(F)cc1,/,0,8[16.7 µM],/,0
C[C@H](CO)N1C[C@H](C)[C@H](CN(C)S(=O)(=O)c2ccc(Cl)cc2)Oc2c(NC(=O)C3CCCCC3)cccc2C1=O,7,-2,-14[16.7 µM],-1,36*
O=C(O)c1ccc(N2C(=O)Nc3ccccc3N2O)cc1,-4,-2,8,0,/
COc1ccc(NC(=O)NC2(C(=O)N3CCOCC3)CCCCC2)cc1,-2,0,7,0,39*
C[C@H]1CN([C@@H](C)CO)C(=O)Cc2cc(NS(=O)(=O)c3ccc(F)cc3)ccc2O[C@@H]1CN(C)C(=O)NC1CCCCC1,3,3,/,0,0
COc1ccc(NC(=O)Nc2ccc3c(c2)C(=O)N([C@H](C)CO)C[C@H](C)[C@H](CN(C)Cc2ccc4c(c2)OCO4)O3)cc1,-3,3,30[16.7 µM],0,6
O=C(CSc1nnc2n1CCCCC2)NCc1ccccc1,0,-1,58*,43*,0
COc1ccc([C@@H]2[C@@H]3C(=O)N(C(C)(C)C)C(=O)[C@@H]3[C@]3(Cc4ccccc4)C(=O)N(c4ccc(C(F)(F)F)cc4)C(=O)N23)cc1,-4,9.0*,42,0,/
Cc1noc(C)c1COc1ccccc1C(=O)N1CCN(S(=O)(=O)c2ccc(F)c(F)c2)CC1,4,1,/,0,94*
CC(NC(=O)c1ccccc1)C(=O)N/N=C/c1cccc([N+](=O)[O-])c1 (stereo not given),-3,1,19,43*,0
Cc1cc(C(=O)CN2C(=O)C(=O)N(CC(C)C)C2=O)c(C)n1-c1ccccc1F,-2,1,-10,43*,/
C[C@H](CO)N1C[C@H](C)[C@H](CN(C)Cc2ccncc2)Oc2ccc(NS(C)(=O)=O)cc2CC1=O,0,-1,-8[16.7 µM],0,257*
C[C@H]1CN([C@@H](C)CO)C(=O)Cc2cc(NC(=O)CCCCCC(=O)Nc3ccccc3N)ccc2O[C@@H]1CN(C)Cc1ccc(Oc2ccccc2)cc1,-5,0,21[16.7 µM],0,22
Cc1cc(=O)oc2cc(OCC(=O)Nc3ccccc3C(N)=O)c(Cl)cc12,-3,-5,-5,43*,1
O=C(C[C@@H]1C[C@@H]2c3cc(NC(=O)NC4CCCC4)ccc3O[C@@H]2[C@@H](CO)O1)NCc1cc(F)ccc1F,/,-4,0[16.7 µM],0,0
O=C(CSc1nnc(COc2ccccc2)o1)N1CCN(c2ccccc2)CC1,/,/,4,/,/
CC(C)CCSc1nc(N)c(C#N)cc1C#N,/,/,82*,/,/
O=C(NNc1nc2c(F)cc(F)cc2s1)c1ccccc1,-1,-1,3,43*,/
O=C(C[C@H]1C[C@H]2c3cc(NC(=O)NC4CCCC4)ccc3O[C@H]2[C@H](CO)O1)NCc1ccc(Cl)cc1,1,0,/,0,-1
